Consider one compound from PMC6148399 (SLAS discovery : advancing life sciences R & D, 2018).

The IC50 is the concentration needed to halve the response being measured. One may read the Ki as the dissociation constant of the complex between target and ligand, obtained from inhibition or displacement.

One assay concerns the target T1, human IP6K2 (Homo sapiens, UniProt Q9UHH9).
T1 sequence (Q9UHH9 1-426): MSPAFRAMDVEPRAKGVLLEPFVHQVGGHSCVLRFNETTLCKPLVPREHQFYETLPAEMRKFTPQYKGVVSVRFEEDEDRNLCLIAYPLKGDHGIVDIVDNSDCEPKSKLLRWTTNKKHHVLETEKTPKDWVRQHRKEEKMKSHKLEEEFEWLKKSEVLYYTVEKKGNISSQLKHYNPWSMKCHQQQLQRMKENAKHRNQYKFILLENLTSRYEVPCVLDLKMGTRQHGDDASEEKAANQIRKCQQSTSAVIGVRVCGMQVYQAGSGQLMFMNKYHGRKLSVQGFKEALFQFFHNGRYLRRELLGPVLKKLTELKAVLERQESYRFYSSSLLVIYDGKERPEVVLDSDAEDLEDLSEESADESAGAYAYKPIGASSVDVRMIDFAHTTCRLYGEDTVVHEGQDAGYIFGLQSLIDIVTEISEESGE
As to the kind of experiment: IP6K2 TR-FRET assay for ADP detection. The note with it: read-out: IC50 for IP6K2; TR-FRET Adapta, 400 nM IP6K2, 10 µM ATP, 10 µM InsP6. Format: biochemical. In a few lines: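 Buffer: 50 mM HEPES pH 7.5, 0.01% Brij-35, 10 mM MgCl2, 1 mM EGTA. Test compound (3-fold, 10-point dilutions) preincubated 10–20 min at room temperature with enzyme, then ATP/InsP6 added; 30 min reaction. Detection: 2 nM Eu-anti-ADP antibody, 12 nM ADP tracer, 10 mM EDTA (final), 30 min. 665/615 nm ratio; inhibition scaled DMSO-only (0%) to no-enzyme (100%); ~20% ATP turnover.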
In general terms: Time-resolved FRET reads energy transfer from a long-lived donor to a nearby acceptor.

A further assay deals with IP6K1 (Homo sapiens, UniProt Q92551). The note with it: cited from earlier work.
Chain of IP6K1 (Q92551 whole entry, species assumed): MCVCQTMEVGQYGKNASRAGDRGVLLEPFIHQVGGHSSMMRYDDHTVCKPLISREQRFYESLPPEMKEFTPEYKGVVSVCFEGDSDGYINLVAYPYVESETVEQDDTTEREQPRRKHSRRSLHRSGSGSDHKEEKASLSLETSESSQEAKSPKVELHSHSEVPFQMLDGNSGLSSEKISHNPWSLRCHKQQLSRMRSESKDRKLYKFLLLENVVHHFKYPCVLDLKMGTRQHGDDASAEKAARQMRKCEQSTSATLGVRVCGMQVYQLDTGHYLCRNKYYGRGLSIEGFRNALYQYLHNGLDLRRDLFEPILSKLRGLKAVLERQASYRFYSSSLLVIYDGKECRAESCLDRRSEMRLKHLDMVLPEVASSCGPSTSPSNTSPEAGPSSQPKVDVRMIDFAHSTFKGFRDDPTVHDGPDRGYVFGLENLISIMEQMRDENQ

As for `O=[N+]([O-])c1ccc(CNc2nc(NCc3cccc(C(F)(F)F)c3)nc3nc[nH]c23)cc1` [TNP, N2-(m-(trifluoromethyl)benzyl) N6-(p-nitrobenzyl)purine], the half-inhibitory concentration (IC50) on human IP6K2 is 7.36 µM; on IP6K1 (read-out: IC50 previously reported for IP6K1), 0.43 µM. Further, the Ki at IP6K1 (read-out: Ki previously reported for IP6K1) was 0.24 µM.
